Here are results for four molecules from ChEMBL document CHEMBL4152356, “Amphipathic sulfonamidobenzamides mimicking small antimicrobial marine natural products; investigation of antibacterial and anti-biofilm activity against antibiotic resistant clinical isolates” (Bioorg Med Chem, 2018).

Data set [1] concerns Bacillus subtilis. Nature of the data set: Antibacterial activity against Bacillus subtilis 168 ATCC 23857 after 48 hrs by microdilution method. In kind it is functional. The settings on record: subsp. subtilis str. 168 ATCC 23857, 48 h. The gist of the method: (§1)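 Broth microdilution (CLSI M07-A9, modified) in Mueller-Hinton broth; inoculum about 2.5-3 × 10^4 cells/ml mixed 1:1 with serial compound dilutions. Stock solutions in up to 100% DMSO, final DMSO ≤1%. Incubated 35 °C for 48 h.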
(In broth dilution the organism is exposed to a series of concentrations in liquid medium.)

A short description of data set [2]: Solubility of the compound in PBS.
The subject of data set [3] is Corynebacterium glutamicum. Nature of the data set: Antibacterial activity against Corynebacterium glutamicum ATCC 13032 after 48 hrs by microdilution method. In kind it is functional. As to conditions: ATCC 13032, 48 h. The essentials:
as §1

For data set [4], the system named is Pseudomonas aeruginosa. Briefly: Antibacterial activity against Pseudomonas aeruginosa PAO1 DSM 19880 ATCC 15692 after 48 hrs by microdilution method. Format: functional. The settings on record: PAO1 DSM 19880 ATCC 15692, 48 h. The essentials: as §1
A further data set relates to Erythrocyte. Briefly: Hemolytic activity against human RBC measured after 1 hr. Format: cell-based. The gist of the method: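 Washed human RBCs from a healthy donor (heparinized) at 10% in PBS pH 7.4, mixed 9:1 with serial compound dilutions, 37 °C for 1 h. Baseline set by 0.5% DMSO in 50% PBS, 100% lysis by 0.05% Triton X-100. EC50 is the concentration giving 50% lysis.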

A further data set has as its system MRC5. Nature of the data set: Cytotoxicity against human MRC5 cells after 72 hrs by MTS assay. Format: cell-based. As to conditions: MRC5, 72 h. The gist of the method: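 MRC-5 lung fibroblasts in DMEM with 10% FBS, 37 °C, 5% CO2; seeded at 4000 cells/well, adhered 24 h, medium replaced. Two-fold dilutions up to 100 µg/ml for 72 h, then MTS for 1 h and absorbance at 485 nm. Controls were 1% DMSO (negative) and 0.5% Triton X-100 (positive). EC50 is the concentration giving 50% inhibition of survival.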
(Formazan colour is commonly taken as a measure of viable cells.)

Data set [5] deals with Staphylococcus epidermidis. Nature of the data set: Antibacterial activity against methicillin resistant Staphylococcus epidermidis RP62A ATCC 35984/CCUG 31568 after 48 hrs by microdilution method. The settings on record: RP62A ATCC 35984/CCUG 31568, 48 h. In kind it is functional. The gist of the method: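 Broth microdilution (modified CLSI M07-A9) against the MRSE reference strain. Inoculum of about 2.5-3 × 10^4 cells/ml in Mueller-Hinton broth mixed 1:1 with serial compound dilutions; final DMSO ≤1%. Incubated 35 °C, 48 h.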

For data set [6], the system named is Staphylococcus aureus. Briefly: Antibacterial activity against Staphylococcus aureus ATCC 9144 after 48 hrs by microdilution method. In kind it is functional. The settings on record: ATCC 9144, 48 h. The gist of the method: as §1
Data set [7] concerns Escherichia coli. Nature of the data set: Antibacterial activity against Escherichia coli ATCC 25922 after 48 hrs by microdilution method. In kind it is functional. The settings on record: ATCC 25922, 48 h. The gist of the method:
as §1

Data set [8] concerns Pseudomonas aeruginosa. Nature of the data set: Antibacterial activity against Pseudomonas aeruginosa clinical isolates after 24 hrs by microdilution method. Format: functional. The gist of the method:
(§2)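 Clinical isolate screen by broth microdilution with about 1-1.2 × 10^6 cells/ml and 24 h incubation. MIC is the lowest concentration with no growth. For isolate collections, MIC90 is the MIC inhibiting ≥90% of isolates. Multidrug resistance was defined as resistance to at least […] antimicrobial class.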

Data set [9] relates to Escherichia coli. Briefly: Antibacterial activity against Escherichia coli clinical isolates after 24 hrs by microdilution method. Format: functional. The gist of the method:
as §2

Data set [10] deals with Staphylococcus aureus. Briefly: Antibacterial activity against Staphylococcus aureus clinical isolates after 24 hrs by microdilution method. In kind it is functional. The essentials: as §2
Data set [11] is described as follows: Selectivity index, ratio of EC50 for human RBC to MIC for methicillin resistant Staphylococcus epidermidis RP62A ATCC 35984/CCUG 31568. Format: toxicity. The settings on record: human red blood cells (RBC), read-out: Selectivity Index. The essentials:
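SI = hemolytic EC50 / MRSE MIC. Hemolysis: washed human RBCs (heparinized blood, healthy adult donor) at 10% in PBS pH 7.4, mixed 9:1 with serial compound dilutions, 37 °C for 1 h. 0.05% Triton X-100 set 100% lysis, 0.5% DMSO set baseline. MIC from MHB microdilution, 35 °C, […].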

For another data set, the system named is Enterococcus sp. Briefly: Antibacterial activity against Enterococcus sp. clinical isolates after 24 hrs by microdilution method. In kind it is functional. The gist of the method:
as §2

The next data set concerns Klebsiella pneumoniae. Briefly: Antibacterial activity against Klebsiella pneumoniae clinical isolates after 24 hrs by microdilution method. In kind it is functional. The gist of the method: as §2
The test system of data set [12] is Staphylococcus epidermidis. Briefly: Antibiofilm activity against Staphylococcus epidermidis RP62A ATCC 35984/CCUG 31568 incubated for 24 +/- 2 hrs by crystal violet staining based assay. Format: functional. The gist of the method:
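Mature S. epidermidis RP62A biofilms: filtered overnight TSB culture adjusted to 2 McFarland, diluted in TSB with 1% glucose to about 6 × 10^6 CFU/ml, grown 24 ± 2 h at 37 °C static, then PBS-washed. Compounds in 50% TSBglu added for 24 ± 2 h at 37 °C. Biomass given as % of untreated control; ≥90% eradication threshold. Compounds tested at 2x, 5x and 10x MIC, 4-8 parallels on 2-3 plates, highest and lowest values excluded.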

For data set [13], the system named is Bacillus subtilis. Briefly: Induction of membrane disruption in Bacillus subtilis 168 expressing luciferase at 12.5 ug/ml measured up to 60 secs by luminescence assay. In kind it is functional, organism-based. As to conditions: subsp. subtilis str. 168. The gist of the method: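 Luminescence followed up to […]. Fold induction is maximal luminescence relative to chlorhexidine control (31 or 20 µg/ml). Mean ± SD of two experiments.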

Calls of active or inactive are those of the source.

What is called MIC is the lowest concentration found to suppress growth. A word on the solubility: it is the dissolved amount per volume that the medium holds. Broadly, the EC50 is the concentration at which the effect is half-maximal. Higher therefore signals weaker potency.

Regarding `Cl.N=C(N)NCCNC(=O)c1ccc(NS(=O)(=O)c2cc(C(F)(F)F)cc(C(F)(F)F)c2)cc1`, the minimal inhibitory concentration (MIC) (against Bacillus subtilis [1]; in data set [3]; with Pseudomonas aeruginosa [4]; in data set [5]; with Staphylococcus aureus [6]; with Escherichia coli [7]) was > 128 µg/mL each time. Further, in data set [2], the solubility is > 64 µg/mL. Besides, the EC50 with Erythrocyte is 64 µg/mL; in the data set with MRC5 it was > 100 µg/mL.
With `COc1c(C(C)(C)C)cc(S(=O)(=O)Nc2ccc(C(=O)NCCNC(=N)N)cc2)cc1C(C)(C)C.Cl`, the MIC against Pseudomonas aeruginosa [8] is 32 µg/mL; with Escherichia coli [9], > 128 µg/mL; against Staphylococcus aureus [10], 8 µg/mL; in the data set with Bacillus subtilis [1], 4 µg/mL; in the data set on Enterococcus sp., 64 µg/mL; in the data set on Klebsiella pneumoniae, > 128 µg/mL. The MIC in data set [3] came to 4 µg/mL; in the data set on Pseudomonas aeruginosa [4], 64 µg/mL; in [5], 4 µg/mL; in the data set with Staphylococcus aureus [6], 4 µg/mL; in the data set on Escherichia coli [7], 32 µg/mL. The selectivity ratio in data set [11] came out at 16. Further, in data set [2], the solubility was > 64 µg/mL. For the same molecule, the half-maximal effective concentration (EC50) in the data set on Erythrocyte was 64 µg/mL; with MRC5 it was > 100 µg/mL. The “MBIC=>90” value in data set [12] stood at 40 µg/mL.
As for `CN(c1cccc(C(=O)NCCNC(=N)N)c1)S(=O)(=O)c1cc(C(C)(C)C)cc(C(C)(C)C)c1.Cl`, the minimal inhibitory concentration (MIC) against Pseudomonas aeruginosa [8] worked out at 32 µg/mL; in the data set on Escherichia coli [9], 32 µg/mL; in the data set with Staphylococcus aureus [10], 8 µg/mL; against Bacillus subtilis [1], 4 µg/mL; against Enterococcus sp., 16 µg/mL; against Klebsiella pneumoniae, 64 µg/mL. Also, the MIC in data set [3] worked out at 2 µg/mL; against Pseudomonas aeruginosa [4] it was 32 µg/mL; in data set [5], 4 µg/mL; against Staphylococcus aureus [6], 4 µg/mL; in the data set on Escherichia coli [7], 32 µg/mL. For the same molecule, the outcome with Bacillus subtilis [13] was Active. Moreover, the selectivity ratio in data set [11] is 24. Besides, the EC50 in the data set on Erythrocyte came to 95 µg/mL; in the data set with MRC5 it was 91 µg/mL. Also, in data set [12], the “MBIC=>90” value was determined as 40 µg/mL.
In the case of `CC(C)(C)c1cc(C(C)(C)C)cc(S(=O)(=O)Nc2ccc(C(=O)NCCNC(=N)N)cc2)c1.Cl`, the minimal inhibitory concentration (MIC) with Pseudomonas aeruginosa [8] was > 128 µg/mL; in the data set on Escherichia coli [9], > 128 µg/mL; with Staphylococcus aureus [10], 8 µg/mL; in the data set with Bacillus subtilis [1] it was 8 µg/mL; in the data set with Enterococcus sp., 32 µg/mL; against Klebsiella pneumoniae, > 128 µg/mL. The minimum inhibitory concentration (MIC) in data set [3] is 4 µg/mL; in the data set with Pseudomonas aeruginosa [4], 64 µg/mL; in data set [5], 4 µg/mL; against Staphylococcus aureus [6], 4 µg/mL; against Escherichia coli [7], 32 µg/mL. In addition, the selectivity ratio in data set [11] amounted to 16. Further, the solubility in [2] is > 64 µg/mL. Further, the EC50 in the data set on Erythrocyte is 64 µg/mL; in the data set with MRC5, > 100 µg/mL. The “MBIC=>90” value in data set [12] stood at 40 µg/mL.
